Experimental data of several laboratories.
Each line is one published result; the experiments were not run side by side. In brackets after ≈: the same amount, converted by molar mass.
Observed: microbial growth

With Cc1ccc(N=Nc2c(N)nn3c(-c4ccc(Cl)cc4Cl)cc(-c4ccc(OCc5ccccc5)cc4)nc23)cc1 the MIC was 31.3 mg/L (≈ 54 µM) (Enterobacter cloacae; ATCC23355).
The MIC of Cc1ccc2[nH]nc(-c3nnc(Nc4cc(Cl)cc(Br)c4)s3)c2c1 is reported as 250 mg/L (≈ 595 µM) (Serratia marcescens; ATCC8100).
The MIC of Nc1nn2c(-c3ccco3)cc(-c3ccc(OCc4ccccc4)cc3)nc2c1N=Nc1ccc(F)cc1 is reported as 15.6 mg/L (≈ 30.9 µM) (Enterobacter cloacae; ATCC23355).
Cc1ccc2[nH]nc(-c3nnc(Nc4ccc([N+](=O)[O-])cc4)s3)c2c1 gave an MIC of 56.2 mg/L (≈ 159 µM) (Serratia marcescens; ATCC8100).
C[C@@H](O)[C@H]1C(=O)N2C(C(=O)O)=C(SCCN=CN)C[C@H]12 gave an MIC of 2 mg/L (≈ 6.68 µM) (Enterobacter cloacae; broth dilution; ATCC13047).
CCCCCCC#Cc1cncc(-c2nnc(SCc3ccc(Cl)cc3)n2CCCN)c1 gave an MIC of over 64 mg/L (Enterobacter cloacae; broth dilution; DSM30054).
For Cc1ccc(-c2cc(-c3ccc(OCc4ccccc4)cc3)nc3c(N=Nc4ccc(F)cc4)c(N)nn23)cc1, the MIC was 31.3 mg/L (≈ 59.2 µM) (Enterobacter cloacae; ATCC23355).
The MIC of CCCCCCC#Cc1cncc(-c2nnc(SCc3ccc([N+](=O)[O-])cc3)n2CCCN)c1 is reported as over 64 mg/L (Enterobacter cloacae; broth dilution; DSM30054).
The MIC of CC[C@H]1OC(=O)[C@H](C)[C@@H](O[C@H]2C[C@@](C)(OC)[C@@H](O)[C@H](C)O2)[C@H](C)[C@@H](O[C@@H]2O[C@H](C)C[C@H](N(C)C)[C@H]2O)[C@](C)(O)C[C@@H](C)CN(C)[C@H](C)[C@@H](O)[C@]1(C)O is reported as 4 mg/L (≈ 5.34 µM) (Enterobacter cloacae; broth dilution; ATCC13047).
With Cc1ccc2[nH]nc(-c3nnc(Nc4ccc(Cl)c(Cl)c4)s3)c2c1 the MIC was 110 mg/L (≈ 292 µM) (Serratia marcescens; ATCC8100).
The MIC of Nc1nn2c(-c3ccc(Cl)cc3Cl)cc(-c3ccc(OCc4ccccc4)cc3)nc2c1N=Nc1ccc(F)cc1 is reported as 15.6 mg/L (≈ 26.7 µM) (Enterobacter cloacae; ATCC23355).
With CN(C)[C@@H]1C(O)=C(C(N)=O)C(=O)[C@@]2(O)C(O)=C3C(=O)c4c(O)cccc4[C@@](C)(O)[C@H]3C[C@@H]12 the MIC was 2 mg/L (≈ 4.5 µM) (Enterobacter cloacae; broth dilution; ATCC13047).
CCCCCCC#Cc1cncc(-c2nnc(SCc3cc([N+](=O)[O-])cc([N+](=O)[O-])c3)n2CCCN)c1 has an MIC of over 64 mg/L (Enterobacter cloacae; broth dilution; DSM30054).
CNC(C)C1CCC(N)C(OC2C(N)CC(N)C(OC3OCC(C)(O)C(NC)C3O)C2O)O1 (stereo not shown) gave an MIC of 4 mg/L (≈ 8.38 µM) (Enterobacter cloacae; broth dilution; ATCC13047).
The MIC of Cc1ccc2[nH]nc(-c3nnc(Nc4ccc(F)cc4)s3)c2c1 is reported as 56.9 mg/L (≈ 175 µM) (Serratia marcescens; ATCC8100).
With COc1ccc(N=Nc2c(N)nn3c(-c4ccc(C)cc4)cc(-c4ccc(OCc5ccccc5)cc4)nc23)cc1 the MIC was 31.3 mg/L (≈ 57.9 µM) (Enterobacter cloacae; ATCC23355).
